Test results as given in ChEMBL document CHEMBL3244385, “Antitumor anthracycline antibiotics. Structure-activity and structure-cardiotoxicity relationships of rubidazone analogues” (J Med Chem, 1978).

What was measured:
P388 [1] = test: In vivo antitumor activity against mouse P388 cells allografted in BDF/CDF mouse assessed as host survival time at 2 mg/kg, ip administered on days 1 to 9 relative to control; type: functional; conditions: route intraperitoneal
Summary of the method: (§1)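 P-388 lymphocytic leukemia, 10⁶ cells injected ip into BDF or CDF mice on day 0; drug given ip daily on days 1-9 at the stated dose. Read-out T/C: average survival time of treated mice as percent of untreated controls. Assays run by NCI Drug Research and Development Program.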

P388 [2] = test: In vivo antitumor activity against mouse P388 cells allografted in BDF/CDF mouse assessed as host survival time at 1 mg/kg, ip administered on days 1 to 9 relative to control; type: functional; conditions: route intraperitoneal; summary of the method: as §1
Rattus norvegicus [3] = organism: Rattus norvegicus; test: Cardiotoxicity in rat ECG model relative to adriamycin; conditions: in vivo
[4] = Partition coefficient, log P of the compound; type: physicochemical; conditions: octanol/water
[5] = Dissociation constant, pKa of Ar-COOH group of the compound; type: physicochemical
P388 [6] = test: In vivo antitumor activity against mouse P388 cells allografted in BDF/CDF mouse assessed as host survival time at 0.25 mg/kg, ip administered on days 1 to 9 relative to control; type: functional; conditions: route intraperitoneal; summary of the method: as §1
Rattus norvegicus [7] = organism: Rattus norvegicus; test: Cardiotoxicity in rat ECG model; conditions: in vivo
L1210 [8] = test: Inhibition of DNA synthesis in mouse L1210 cells; type: functional; conditions: read-out: ED50 (the source's name)
[9] = Drug metabolism in 0.01 M phosphate buffer assessed as hydrolysis rate after 3 hrs at 50 degC
P388 [10] = test: In vivo antitumor activity against mouse P388 cells allografted in BDF/CDF mouse assessed as host survival time at 4 mg/kg, ip administered on days 1 to 9 relative to control; type: functional; conditions: route intraperitoneal; summary of the method: as §1
P388 [11] = test: In vivo antitumor activity against mouse P388 cells allografted in BDF/CDF mouse assessed as host survival time at 0.5 mg/kg, ip administered on days 1 to 9 relative to control; type: functional; conditions: route intraperitoneal; summary of the method: as §1
Calf thymus DNA = test: Binding affinity to calf thymus DNA assessed as change in melting temperature at 5 uM by spectrophotometer analysis; type: nucleic-acid assay; conditions: Bos taurus
Summary of the method: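 Drug dissolved in Me2SO, diluted with buffer, then mixed with calf thymus DNA. Final mix: 0.01 M phosphate pH 7, 5×10^-5 M DNA, 5×10^-6 M drug, 10^-5 M EDTA, 5% Me2SO. Absorbance at 259 nm recorded every 30 s while heating at 18 °C/h. Tm is the midpoint of the corrected curve; the shift is taken against DNA alone.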

L1210 [12] = test: Inhibition of RNA synthesis in mouse L1210 cells; type: functional; conditions: read-out: ED50 (the source's name)
[13] = Half life in 0.01 M phosphate buffer at 10 uM at pH 7.4 at 50 degC; type: physicochemical
Summary of the method: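 Drug at 1×10^-5 M in 0.01 M phosphate, pH 7.4, 50 °C, no DNA. Absorbance followed continuously for 3 h at a drug-specific wavelength (345 or 259 nm). Buffer baseline subtracted. Data fit to A = ΣA0 + c·e^(-kt), with ΣA0 the absorbance of daunorubicin plus the […], and t1/2 derived from the fit.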

P388 [14] = test: In vivo antitumor activity against mouse P388 cells allografted in BDF/CDF mouse assessed as host survival time at 8 mg/kg, ip administered on days 1 to 9 relative to control; type: functional; conditions: route intraperitoneal; summary of the method: as §1
P388 [15] = test: In vivo antitumor activity against mouse P388 cells allografted in BDF/CDF mouse assessed as host survival time at 16 mg/kg, ip administered on days 1 to 9 relative to control; type: functional; conditions: route intraperitoneal; summary of the method: as §1
P388 [16] = test: In vivo antitumor activity against mouse P388 cells allografted in BDF/CDF mouse assessed as host survival time at 0.125 mg/kg, ip administered on days 1 to 9 relative to control; type: functional; conditions: route intraperitoneal; summary of the method: as §1

Work on `COc1cccc2c1C(=O)c1c(O)c3c(c(O)c1C2=O)C[C@@](O)(/C(C)=N/NC(=O)c1ccc(Cl)cc1)C[C@@H]3O[C@H]1C[C@H](N)[C@H](O)[C@H](C)O1.Cl` yielded a T/C (P388 [1]) of 163%, a T/C (P388 [2]) of 145% and a Ratio (Rattus norvegicus [3]) of 3.5. The logP [4] was 1.75, the pKa [5] was 4.03 and the T/C (P388 [6]) was 145%. For the same compound, the MCCD (Rattus norvegicus [7]) was 48 mg/kg, the EC50 (L1210 [8]) was 1.9 µM and the Drug metabolism [9] was “metabolite_detected”. The T/C (P388 [10]) was 211%, the T/C (P388 [11]) was 139% and the ΔTm (Calf thymus DNA) was 11.4 °C. The EC50 (L1210 [12]) was 1 µM, the half-life at 10 µM [13] was 37 min and the T/C (P388 [14]) was 109%. The T/C (P388 [15]) was 63% and the T/C (P388 [16]) was 110%.
